Reference: the RNAGym collection of RNA variant scans (doi:10.1038/s41586-018-0170-7)

B1: tRNA (parent)
chain: GUUCCGUUGGCGUAAUGGUAACGCGUCUCCCUCCUAAGGAGAAGACUGCGGGUUCGAGUCCCGUACGGAACG

Variants of: B1
Test: yeast fitness, log relative to wild type (ln ratio); higher = fitter; tRNA-Arg(CCU), competitive growth, 37 C, 1 M NaCl
Method in brief: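 BY4742 cells without the chromosomal tRNA-Arg(CCU) gene carried a combinatorial variant library on a HIS3 centromeric plasmid, from two independent transformations. After 4 generations in SC-HIS at 30 °C, pools spent ~6.5 generations (~26.5 h) in SC-HIS 1M NaCl at 37 °C, giving three outputs per input, and 125 bp paired-end Illumina reads counted the variants. Fitness is the natural log of each genotype's generations over the wild type's, with generations taken as OD-scaled log2 output/input frequency weighted by inverse variance across replicates.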

In order of rising “yeast fitness (ln)” value:
1. U2G G6A C66U A69G A70U C71U  -0.641
2. G1A G6A C27U A43C C66U A69G A70U C71U  -0.628
3. G1A G6A C27U C66U A70G C71U  -0.566
4. G1A U2C C27U C66U A69G A70U C71U  -0.54
5. G1A U2G G6U A43C A69G C71U  -0.537
6. U2C C27U C66U A69G A70G C71U  -0.529
7. G1A G6A A43C A69G A70U C71U  -0.503
8. U2G G6A C27U A43C A69G A70U C71U  -0.502
9. U2C G6U C27U A43C C46U C66U A69G C71U  -0.465
10. G1A U2G C27U A43C C66U C71U  -0.452
11. G1A G6U C27U A43C A70G  -0.439
12. G1A G6A C27U C66U A70U  -0.431
13. G1A G6A C46U C66U A69G  -0.423
14. U2C G6A C46U C66U A69G A70U C71U  -0.419
15. U2G G6U A43C C66U A69G C71U  -0.408
16. G1A U2G G6A C27U C46U C66U A69G A70G C71U  -0.407
17. G1A U2G G6U C27U A69G A70U C71U  -0.404
18. U2G G6U A43C A69G C71U  -0.402
19. G1A U2C G6A A43C C46U C66U A70U C71U  -0.402
20. U2G C27U A43C C46U C66U A69G C71U  -0.394
21. U2C C27U C46U C66A A69G A70U C71U  -0.387
22. G1A U2G G6U C27U C66U A70U  -0.386
23. C27U A70G C71U  -0.38
24. G6U C27U A43C C46U C66U A70G C71U  -0.378
25. G6A C27U A43C C66U A69G A70G C71U  -0.371
26. G1A U2G C27U A70G C71U  -0.371
27. C27U C66U A69G A70U C71U  -0.369
28. G1A G6A C71U  -0.363
29. G1A G6U C27U A43C C66U  -0.362
30. G6U A43C C46U C66U A70U C71U  -0.359
31. G6A C46U C71U  -0.359
32. A43C C66U A70U C71U  -0.358
33. G6A C46U C66U A69G A70U C71U  -0.35
34. G1A G6U C27U A43C C46U A69G A70G  -0.346
35. G1A G6A C27U A69G A70G C71U  -0.344
36. G1A U2G A43C C46U C66U A69G A70U C71U  -0.341
37. G1A U2G G6U C27U A43C A70U  -0.338
38. G1A U2G A43C C46U C66A A69G C71U  -0.335
39. G1A U2C G6U A43C C66U A70G C71U  -0.335
40. G1A G6U A43C C46U C66A A70U C71U  -0.334
41. G1A U2G C27U A70U  -0.33
42. G1A U2G G6U C27U A70G C71U  -0.326
43. G6A C27U A43C C66A A70G C71U  -0.325
44. C27U A43C C46U C66A A69G C71U  -0.317
45. U2G G6U C27U C66U A70G C71U  -0.312
46. U2G C27U C46U C66U A70U C71U  -0.308
47. U2G G6A C27U A43C C66U A69G A70G  -0.3
48. U2C G6U A43C C46U A69G A70G  -0.3
49. C27U C46U A69G A70G C71U  -0.298
50. G1A C27U A43C C66U A69G A70G  -0.295
51. G1A U2G C27U C46U A70U  -0.293
52. U2G C27U A43C C66A A69G A70U  -0.291
53. G1A G6U C27U C46U C66U A70U  -0.29
54. G1A A43C C66U C71U  -0.289
55. G1A G6U C66U A69G A70G  -0.288
56. C27U A43C C46U C66U A69G A70U  -0.285
57. G1A U2C A43C C66A A70U C71U  -0.285
58. U2G G6A C27U A43C C46U C66A C71U  -0.283
59. G1A U2C G6U C27U A43C A69G A70U C71U  -0.282
60. U2G C27U A43C C46U C66U A69G A70G  -0.275
61. U2G G6U C27U C66A A70U C71U  -0.275
62. A43C C46U C66U A69G C71U  -0.273
63. G6U C27U A43C C46U A69G  -0.268
64. U2G A43C C66U A70U  -0.268
65. G1A U2G C27U C46U C66U A69G A70G C71U  -0.267
66. G1A U2C G6U C46U C66U A70G  -0.265
67. G1A U2C C27U C46U C66A A70G C71U  -0.262
68. U2G G6U C27U A43C C46U C66U  -0.262
69. G1A U2G C27U C66U A69G A70G  -0.26
70. U2C G6A C46U C66A A69G A70G C71U  -0.258
71. G6U A43C C71U  -0.253
72. G1A A43C C66U A69G A70G  -0.243
73. G1A U2G A43C C46U C66U A70G C71U  -0.243
74. G1A U2G A43C C66A A70G  -0.241
75. U2G G6U A43C C46U C66U A70G C71U  -0.241
76. G6A C27U C46U C66A A70U C71U  -0.234
77. U2C G6U C66U A70U C71U  -0.233
78. C27U A43C C66U A70G  -0.227
79. U2C G6A C27U A43C C46U C66U A70U C71U  -0.225
80. G6U C27U C71U  -0.222
81. G1A U2C G6U C27U A69G A70G C71U  -0.22
82. U2G G6U C27U A43C C66U A70U  -0.219
83. U2G G6U C27U C71U  -0.218
84. G1A U2G G6U C27U C46U  -0.217
85. U2G C27U C46U A70G C71U  -0.216
86. G1A U2G G6A A43C A70U  -0.216
87. C27U C46U A69G A70U  -0.209
88. G6A A43C C46U C66A A69G A70G C71U  -0.207
89. C27U A69G A70U  -0.206
90. U2G G6A A43C C46U C66U A70G  -0.205
91. U2G C27U A43C C66U A70U  -0.205
92. G1A U2G C66U C71U  -0.201
93. G1A U2C G6U C27U C46U C66U C71U  -0.196
94. U2G C46U C66A A69G C71U  -0.191
95. G6A A43C C66A A70U  -0.188
96. G1A G6U C27U C46U C66A A69G C71U  -0.187
97. U2G G6U A43C C46U C66U A70G  -0.185
98. C27U A43C A70U C71U  -0.181
99. G6A C27U A43C C46U C71U  -0.176
100. U2C C46U A69G A70U C71U  -0.169
101. U2C G6A C27U A70G  -0.167
102. G6U A69G A70G  -0.16
103. U2G A43C C66U A70G  -0.156
104. G1A U2G G6A C27U C46U  -0.154
105. U2G G6U C27U C46U A69G A70U  -0.153
106. G1A U2C G6U C27U A43C C46U A70U  -0.151
107. G1A U2C C27U C46U C66A A70U C71U  -0.15
108. G1A U2C G6U C46U A69G A70G C71U  -0.15
109. G1A U2G C66A A70U C71U  -0.146
110. G6A C46U A70G C71U  -0.145
111. U2C C46U C66U A69G C71U  -0.145
112. C27U C66U A69G A70U  -0.143
113. U2G G6U A43C C46U C66A A70U C71U  -0.135
114. G6A A43C C66U A70G  -0.128
115. U2G G6U A43C C66A  -0.122
116. U2G C46U C66U A69G  -0.119
117. A43C C46U C66U C71U  -0.115
118. C27U A69G C71U  -0.113
119. U2C G6A A43C C46U A70G C71U  -0.112
120. G1A A43C A69G A70G  -0.11
121. G6A A43C C66U A69G  -0.109
122. G1A U2G C27U C71U  -0.108
123. U2C G6A C46U A69G C71U  -0.107
124. G1A G6A C46U A70U  -0.103
125. U2C C27U A69G C71U  -0.102
126. U2C C27U A43C A69G  -0.0976
127. G1A U2C G6U C66U A70U C71U  -0.095
128. U2G C46U C66U  -0.0936
129. U2G C46U C66A  -0.0933
130. G1A U2G C27U A43C C46U C71U  -0.0914
131. U2C A43C A70U  -0.0907
132. U2C G6A A43C C46U A70U C71U  -0.09
133. G6A C27U C46U C66U A70U  -0.0845
134. U2G C27U A43C A69G  -0.0811
135. U2G C27U C66A A70U  -0.0765
136. G6U C27U C66A A70G  -0.0711
137. G1A C27U C46U A70G C71U  -0.0653
138. U2C G6U C71U  -0.0615
139. U2G G6A C27U C46U C66A  -0.0567
140. C66A A70U C71U  -0.0544
141. G6A C46U C66U A69G C71U  -0.0544
142. U2G C66U  -0.0538
143. A43C C46U A69G C71U  -0.0511
144. U2G C27U C46U C66A A69G A70U  -0.0493
145. U2C G6A C27U C46U C66U A69G A70G C71U  -0.0479
146. G1A C27U C46U A69G C71U  -0.047
147. G1A U2C G6A A43C C46U A69G A70U  -0.0463
148. U2G G6A C27U C46U  -0.0462
149. G1A G6A C46U C66U A69G A70U  -0.0453
150. G1A A69G A70U  -0.0407
151. G6A C46U C66A A70U  -0.0387
152. U2C G6A C27U C46U C66U A69G A70G  -0.0335
153. U2C G6A A43C C46U C66A A70U C71U  -0.0318
154. G1A G6A C66U A69G C71U  -0.0291
155. G6U C66A C71U  -0.0261
156. U2C G6A C27U C46U C66A A70G  -0.0252
157. U2C G6A C27U A43C C46U C66U A70G C71U  -0.0215
158. U2C C46U C66U A69G A70G  -0.02
159. U2C G6A C27U A43C C46U  -0.0171
160. U2G G6A C27U C66U A70U  -0.0165
161. U2G G6A C27U A43C C46U C66U A70U  -0.0122
162. G1A U2C A43C A69G A70G C71U  -0.0094
163. G1A A69G C71U  -0.0087
164. U2C C46U A70G  0.000328
165. G6U C66A A69G  0.00209
166. G6U C46U C66A  0.00404
167. U2G G6U C46U C66A A69G A70U  0.00778
